# HUVEC prolif 384: inhibitors of HUVEC proliferation, primary screen, cell-based, 384-well. CellTiter-Glo luminescence, 72 h; hits give low values. viability, % at 10 µM (by protocol). 86,000 compounds, 1.1% hits;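 active = viability at or below 30%; inactive = viability above 30%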
# H69AR growth 86K: proliferation blockers of H69AR lung cancer cells, primary screen, cell-based, human, 86K library | 85,000 compounds, 6% hits | H69AR lung tumor viability, ATP luminescence, 72 h; hits give low values | viability, % at 10 µM;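 active = viability at or below 40%; inactive = viability above 40%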;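 note: multidrug resistant small cell line overexpressing MRP-1 efflux transporter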
# Fibroblast inh: antiproliferative effect on LL 47 fibroblasts – human, LL 47 cells, CellTiter-Glo luminescence, primary screen | viability, % at 10 µM | LL 47 human lung fibroblast viability, ATP luminescence; hits give low values | 85,000 compounds, 1.1% hits;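 active = viability at or below 50% in the single dose screen; inactive = viability above 50%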;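 note: compound exposure lasted 72 h before the ATP readout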
#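 Benchmarks: Cell-only wells, no compound | Test system: LL 47 human lung fibroblasts, passage 12 or lower | Input: 1,150 cells/well | Measured by: CellTiter-Glo luminescence measuring cellular ATP | Medium: IMEM, 15% FBS supplement | Schedule: Overnight attachment after seeding, then 72 h compound exposure at 37 °C | Doses: Compound addition at 0.1% DMSO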
# PTEN del growth: growth suppression of PTEN-null HCT116, primary screen, cell-based, CellTiter-Glo. viability, % at 10 µM. AID 827, 2007. 140,000 compounds, 1.2% hits. HCT116 PTEN-null viability, 60 h; hits give low values;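 active = viability at or below a set limit, 4 SD under the median of all tested compounds, cut at about 3.7% in these data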;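 note: PTEN knockout HCT116 line with beta catenin targeted HCT116 as companion control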
# HCT116 bCat-KO: primary screen for growth suppressors in beta-catenin knockout HCT116 cells (colon tumor, human) | HCT116 beta-catenin knockout viability, CellTiter-Glo, 60 h; hits give low values | viability, % at 10 µM | 140,000 compounds, 1.5% hits;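 active = viability at or under a set limit, the compound median less 4 SD, cut at about 6% in these data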
# A number is an active result; n = inactive; x = not tested or not shown. Many of the other results were omitted from the sample, so hits are more common in it than they were.
SMILES,HUVEC prolif 384,H69AR growth 86K,Fibroblast inh,PTEN del growth,HCT116 bCat-KO
Cc1nc(NC(=O)c2ccccc2)sc1-c1csc(Nc2ccc(Cl)cc2)n1,x,x,x,n,n
COc1ccc(C(=O)C(C)OC(=O)c2cccc(S(=O)(=O)Nc3cc(Cl)c(OC)cc3OC)c2)cc1 (stereo not given),x,x,x,n,n
COc1ccc(C2/C(=C(\O)c3ccc4c(c3)OCCO4)C(=O)C(=O)N2CCCN(C)C)c(OC)c1 (stereo not given),n,n,n,x,x
CCOC(=O)c1ccc(NC(=O)C2CCN(S(=O)(=O)CC)CC2)cc1,n,n,n,n,n
O=C(/C=C/c1ccc(Br)cc1)NC1CCCCCC1,x,x,x,n,n
COC1=C(N)C(=O)c2nc(-c3nc(C(=O)O)c(C)c(-c4ccc(OC)c(OC)c4O)c3N)ccc2C1=O,x,x,x,2.0,2.3
CCOc1ccc(/C(O)=C/C(=O)C(=O)Nc2ccc(S(=O)(=O)NC(C)=O)cc2)cc1,x,x,x,n,n
O=C(CSc1ncnc2c1cnn2-c1ccccc1)Nc1ccc2c(c1)OCO2,n,37.4,n,n,n
CCOc1ccccc1C1CC(=O)NC(SCC(=O)Nc2nccs2)=C1C#N (stereo not given),x,x,x,n,n
COC(=O)c1[nH]c2cc(OC)ccc2c1NC(=O)c1nonc1C,n,30,n,n,n
Cc1ccc(-c2nn3c(C)nnc3s2)cc1NC(=O)CSc1ccc(Cl)cc1,28.9,n,n,n,n
Cc1ccc(-c2noc(C3CCN(S(=O)(=O)c4ccc5c(c4)OCCO5)CC3)n2)o1,n,40,n,n,n
Cc1ccc(O)c(-c2cc(-c3cccc(F)c3)n[nH]2)c1,27.8,0.6,n,n,n
COc1cccc(C2CC(=O)Nc3cc4c(cc32)OCCO4)c1OC(C)C (stereo not given),n,27,n,n,n
Cc1ccc(-c2nnn(CC(=O)N(c3ccc(F)cc3)C(C(=O)NC(C)(C)C)c3ccco3)n2)o1 (stereo not given),n,31.9,n,n,n
O=C1C(Cl)=C(N2CCOCC2)C(=O)N1c1ccccc1Cl,n,28.4,x,n,n
Cc1sc2c(=O)n3c(nc2c1C(=O)NCCCN1CCOCC1)CCCCC3,n,n,n,1.5,n
COc1cc(C(C[N+](=O)[O-])c2c(-c3ccccc3)cc3ccccn23)cc(OC)c1OC (stereo not given),n,10.6,34.0,n,n
CCNc1nc(N)nc(Oc2ccc(OCCOc3ccc(Cl)cc3Cl)nn2)n1,n,n,n,n,n
Cc1noc(C)c1CN(C(=S)NC1CC1)c1ccccc1,x,x,x,n,n
Cc1cc(NC(=O)CSc2nc(-c3ccco3)cc(C(F)(F)F)n2)n(-c2ccccc2)n1,x,x,x,n,n
c1ccc(-c2oc3ncnc(NCCN4CCOCC4)c3c2-c2ccccc2)cc1,n,36.5,n,n,n
NC(=O)c1ccccc1NC(=O)NC1CCCCC1,n,n,n,n,n
COc1ccc(S(=O)(=O)Nc2ccc(O)c(Sc3ncn[nH]3)c2)cc1,n,n,n,n,n
O=C1N(Nc2ccccc2)C(c2ccc(Br)cc2)C12CCCCC2 (stereo not given),n,19,n,n,n
SMILES,HUVEC prolif 384,H69AR growth 86K,Fibroblast inh,PTEN del growth,HCT116 bCat-KO
CCCCN(C)CC(O)Cn1cc(/C=C/C(=O)c2cccs2)c2ccccc21 (stereo not given),x,x,x,1.6,1.6
CSc1cc(-c2ccccc2)n(Cc2ccc(Cl)cc2Cl)c(=O)c1C#N,n,36,n,n,n
CCOC(=O)c1[nH]c2ccc(OC)cc2c1NC(=O)c1nonc1C,n,n,n,n,n
COC(=O)COc1ccc(/C=N/NC(=O)c2ccc(N(Cc3ccccc3)S(C)(=O)=O)cc2)cc1,x,x,x,n,n
Cc1ccc2nc(NC3=NCN(Cc4ccco4)CN3)nc(C)c2c1,n,n,n,x,x
Cc1nonc1NC(=O)CSc1nc(C2CCCCC2)nc2ccccc12,n,15,n,n,n
Cc1cc(C)c(S(=O)(=O)N2CCCOC2CNC(=O)C(=O)NCCc2c[nH]c3ccccc23)c(C)c1 (stereo not given),x,x,x,n,n
CCN1C(=O)/C(=C/N(C(C)=O)c2ccccc2)N(c2ccccc2)C1=S,n,16,n,n,n

# Screening results deposited in PubChem BioAssay by SRMLSC.
